The source made the active and inactive calls. The rule behind the calls is not given here.
Legend:
Med1 [1] = assay: Induction of cell cycle arrest in […] Med1 cells assessed as increased accumulation of cells in G1 phase by PI staining based FACS analysis; format: functional
Method in brief: (§1)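 Med1-MB cells were treated with JQ1, fixed in 70% ethanol for 30 min at 4 °C, and stained with PI plus RNase A at 37 °C for 45 min. Cells were filtered through 70 um mesh, and cell-cycle distribution was read by FACS.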

Medulloblastoma cell [2] = assay: Induction of apoptosis in human wildtype SMO expressing medulloblastoma cells assessed as viable cells by annexin-V/PI staining based flow cytometric analysis (reference value: 74.9%); format: functional
[3] = target: Bromodomain-containing protein 4 (Danio rerio) (UniProt F1R5H6); assay: Inhibition of BRD4 in danio rerio assessed as decrease in GFP mRNA expression level by qRT-PCR analysis
[4] = Induction of apoptosis in human Med1 cells assessed as late apoptotic cells by annexin-V/PI staining based flow cytometric analysis (reference value: 0.60%); format: functional, Medulloblastoma cell
[5] = Toxicity in NSG mouse xenografted with Med1 cells assessed as survival of mouse at 50 mg/kg/day, ip; format: organism-based; conditions: in vivo
Method in brief: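 Med1-MB cells carrying luciferase, 0.5x10e6, were injected into the cerebellum of NSG mice. After engraftment was confirmed, mice were randomized to JQ1 50 mg/kg IP daily or vehicle until euthanasia was required, and survival was recorded.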

Medulloblastoma cell [6] = assay: Induction of apoptosis in mouse wildtype SMO expressing medulloblastoma cells assessed as necrotic cells by annexin-V/PI staining based flow cytometric analysis (reference value: 22%)
Danio rerio = species on record: Danio rerio; assay: Effect on heat shock treated transgenic zebra fish assessed as increase in eye diameter; format: functional, organism-based
Method in brief: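 Tg(hsp70l:shha-EGFP)+/− x TL embryos were heat shocked at 38 °C for 15 min at the 8-somite stage, then placed directly in JQ1 (0.6 or 6.0 um) or DMSO. At […] embryos were sorted GFP+/− into fresh drug. Eye dorsal axis length was scored at 56 hpf, n=12 per group; Student's t-test.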

Medulloblastoma cell [7] = assay: Antiproliferation of […] Hh driven medulloblastoma cells […] by cell titre glo assay; format: functional, cell-based
Med1 [8] = assay: Induction of cell cycle arrest in […] Med1 cells assessed as decreased accumulation of cells in S phase by PI staining based FACS analysis; format: functional; method in brief: as §1
Med1 [9] = assay: Downregulation of Gli1mRNA expression in […] Med1 cells at 1 microM by qRT-PCR analysis; format: functional, cell-based
Method in brief: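 Med1-MB cells were treated with JQ1 1 uM, and Gli1 mRNA was measured by SYBR Green qRT-PCR. Values are mean of triplicates ± SD.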

Medulloblastoma cell [10] = assay: Antitumor activity in […] medulloblastoma cells expressing SmoD477G mutant xenografted in NSG mouse assessed as decrease in tumor growth at 50 mg/kg/day, ip; format: functional, organism-based
Method in brief: (§2)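 SmoWT-MB or SmoD477G-MB cells, 2x10e6 per flank, injected into both flanks of 4-6 week old NSG mice. After engraftment mice were randomized to vehicle, JQ1 50 mg/kg IP qd or GDC-0449 100 mg/kg PO qd until euthanasia was required. Tumor growth was measured by caliper; data are group means ± S.E.M.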

Hh-Light2 [11] = assay: Downregulation of Brd4 mRNA level in […] Hh-Light2 cells at 1 microM by qRT-PCR analysis; format: functional, cell-based
Method in brief: (§3)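 Hh-Light2 (mouse 3T3 Gli-luciferase reporter line) cells were stimulated with Shh-N conditioned medium or SAG, alone or with JQ1 1 uM. Gli1, Gli2, Ptch1, Sufu, Smo and Brd4 mRNA were measured by SYBR Green qRT-PCR. Values are mean of triplicates ± SD.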

Medulloblastoma cell [12] = assay: Cytotoxicity in Ptch-mutated in […] medulloblastoma cells expressing wildtype SMO by CellTiter-Glo analysis; format: functional, cell-based
Hh-Light2 [13] = assay: Upregulation of Smo mRNA level in […] Hh-Light2 cells at 1 microM by qRT-PCR analysis; format: functional, cell-based; method in brief: as §3
Hh-Light2 [14] = assay: Inhibition of full length murine Gli2 expressed in […] Hh-Light2 cells assessed as reduction in mRNA level at 1 microM by qRT-PCR analysis; format: cell-based; conditions: Mus musculus
Method in brief: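 Hh-Light2 cells were transiently transfected with HA-Gli2-FL using Turbofect and treated 24 h later with 1 uM JQ1, GDC-0449, LDE225 or SANT-1. Gli1 mRNA was measured by qRT-PCR. Values are mean of triplicates ± SD.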

Hh-Light2 [15] = assay: Upregulation of Ptch1 mRNA level in […] Hh-Light2 cells transfected with full length murine Gli2 by RT-PCR analysis; format: functional, cell-based; conditions: dose 1.0 µM
Method in brief: (§4)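 Hh-Light2 cells were transiently transfected with HA-Gli2-FL (murine) or Myc-GLI2-DN (N-terminally truncated human) and treated with drugs 24 h post-transfection. Ptch1 mRNA was measured by qRT-PCR. Values are mean of triplicates ± SD.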

Hh-Light2 [16] = assay: Upregulation of Ptch1 mRNA level in […] Hh-Light2 cells at 1 microM by qRT-PCR analysis; format: functional, cell-based; method in brief: as §3
Medulloblastoma cell [17] = assay: Antiproliferation of human Hh driven medulloblastoma cells by cell titre glo assay; format: functional, cell-based
MEF [18] = assay: Downregulation of Gli2 transcription in Sufu-/- MEF cells at 1 microM by […] analysis; format: functional, cell-based; conditions: Mus musculus
Medulloblastoma cell [19] = assay: Downregulation of Smo mRMA expression in […] Medulloblastoma cell expressing wildtype SMO at 1 microM by qRT-PCR analysis; format: functional, cell-based
Method in brief: (§5)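 SmoWT-MB cells were treated with JQ1 at 1 uM (GDC-0449 or LDE225 at 0.1 uM as comparators). Gli1, Gli2, Smo, Sufu and Brd4 mRNA were measured by SYBR Green quantitative RT-PCR. Values are mean of triplicates ± SD.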

Hh-Light2 [20] = assay: Upregulation of Sufu mRNA level in […] Hh-Light2 cells at 1 microM by qRT-PCR analysis; format: functional, cell-based; method in brief: as §3
[21] = Cytotoxicity in Ptch-mutated human Med1 cells expressing wildtype SMO by CellTiter-Glo analysis; format: functional, cell-based
[22] = Induction of apoptosis in human Med1 cells assessed as necrotic cells by annexin-V/PI staining based flow cytometric analysis (reference value: 1.87%); format: functional, Medulloblastoma cell
Hh-Light2 [23] = assay: Upregulation of Gli1 mRNA level in […] Hh-Light2 cells at 1 microM by qRT-PCR analysis; format: functional, cell-based; method in brief: as §3
Medulloblastoma cell [24] = assay: Downregulation of BRD4 mRMA expression in […] Medulloblastoma cell expressing wildtype SMO at 1 microM by qRT-PCR analysis; format: functional, cell-based; method in brief: as §5
Hh-Light2 [25] = assay: Upregulation of Gli2 mRNA level in […] Hh-Light2 cells at 1 microM by qRT-PCR analysis; format: functional, cell-based; method in brief: as §3
Medulloblastoma cell [26] = assay: Induction of apoptosis in human wildtype SMO expressing medulloblastoma cells assessed as early apoptotic cells by annexin-V/PI staining based flow cytometric analysis (reference value: 0.59%); format: functional
Hh-Light2 [27] = assay: Upregulation of Ptch1 mRNA level in […] Hh-Light2 cells transfected with […] GlI2 by RT-PCR analysis; format: functional, cell-based; conditions: dose 1.0 µM; method in brief: as §4
[28] = Induction of apoptosis in human Med1 cells assessed as early apoptotic cells by annexin-V/PI staining based flow cytometric analysis (reference value: 1.09%); format: functional, Medulloblastoma cell
Medulloblastoma cell [29] = assay: Antitumor activity in […] medulloblastoma expressing wildtype SMO xenografted in NSG mouse assessed as reduction in tumor growth at 50 mg/kg/day, ip; format: functional, organism-based; method in brief: as §2
[30] = Induction of apoptosis in human Med1 cells assessed as viable cells by annexin-V/PI staining based flow cytometric analysis (reference value: 96.4%); format: functional, Medulloblastoma cell
MEF [31] = assay: Downregulation of Gli1 mRNA level in Sufu-/- MEF cells at 1 microM by qRT-PCR analysis; format: functional, cell-based; conditions: Mus musculus
Method in brief: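 Sufu−/− MEFs were treated with DMSO or inhibitors at 1 uM, and Gli1/Gli2 mRNA was measured by SYBR Green qRT-PCR (mean of triplicates ± SD). A time course with JQ1 1 uM included a 3 h point.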

Med1 [32] = assay: Antitumor activity in […] Med1 cells xenografted in NSG mouse assessed as reduction in tumor growth at 50 mg/kg/day, ip; format: functional, organism-based
Method in brief: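 Med1-MB cells carrying a lentiviral luciferase reporter, 2x10e6 injected into the flank of 4-6 week old NSG mice. After engraftment was confirmed, mice were randomized to JQ1 50 mg/kg IP daily or vehicle. Tumor growth was followed by IVIS imaging as average radiance; tumor size was also recorded at day 21 of treatment.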

Medulloblastoma cell [33] = assay: Antiproliferative activity against in […] medulloblastoma cells expressing SmoWT-MB cells from mouse assessed as cell proliferation by EdU analysis; format: functional, cell-based
Method in brief: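 SmoWT-MB cells given 0.1uM GDC-0449 or LDE225 (or JQ1 1 uM); 10uM EdU added for final 6-8hrs; EdU+ cells detected by Click-iT flow cytometry or imaging, DAPI counterstain; proliferation index = EdU+/DAPI+ cells; group means ± SD.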

Medulloblastoma cell [34] = assay: Induction of apoptosis in mouse wildtype SMO expressing medulloblastoma cells assessed as late apoptotic cells by annexin-V/PI staining based flow cytometric analysis (reference value: 2.5%)
Medulloblastoma cell [35] = assay: Downregulation of sufu mRMA expression in […] Medulloblastoma cell expressing wildtype SMO at 1 microM by qRT-PCR analysis; format: functional, cell-based; method in brief: as §5
MEF [36] = assay: Downregulation of BRD4 mRNA level in Sufu-/- MEF cells by qRT-PCR analysis; format: functional, cell-based; conditions: Mus musculus
MEF [37] = assay: Downregulation of Gli transcription in Sufu-/- MEF cells by immunoblot analysis; format: functional, cell-based; conditions: Mus musculus
Method in brief: (§6)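 Sufu−/− MEFs exposed to DMSO or 1 uM of JQ1, GDC-0449, LDE225 or SANT-1; RIPA lysis 30min on ice, cleared 13000rpm 15min 4°C; SDS-PAGE immunoblot with anti-GLI1, β-tubulin as loading control.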

MEF [38] = assay: Downregulation of Gli1 protein expression in Sufu-/- MEF cells by immunoblot analysis; format: functional, cell-based; conditions: Mus musculus; method in brief: as §6
[39] = target: Bromodomain-containing protein 4 (Mus musculus) (UniProt Q9ESU6); assay: Inhibition of BRD4 in mouse Hh-Light2 cells assessed as Gli1 mRNA level by qRT-PCR analysis
[40] = target: Bromodomain-containing protein 4 (Mus musculus) (UniProt Q9ESU6); assay: Inhibition of BRD4 in mouse Hh-Light2 cells assessed as inhibition in Gli1 protein level by immunoblot analysis
[41] = target: Zinc finger protein GLI2 (Homo sapiens) (UniProt P10070); assay: Inhibition of human GLI2 expressed in Hh-Light2 cells assessed as reduction in Gli1 mRNA expression level by qRT-PCR analysis; format: cell-based
Method in brief: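 Hh-Light2 cells transiently transfected (Turbofect) with full-length murine HA-Gli2-FL or N-terminally truncated human Myc-GLI2-DN; drugs (1 uM JQ1, GDC-0449, LDE225 or SANT-1) added 24hr post-transfection; Gli1 mRNA by SYBR Green qRT-PCR; mean of triplicates ± SD.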

[42] = test system: Basal cell carcinoma cell (Mus musculus); assay: Antitumor activity in mouse basal cell carcinoma allografted in mouse assessed as reduction in tumor growth at 100 mg/kg/day, ip

Zinc finger protein GLI2 (Homo sapiens), sequence (P10070 whole entry, the tested form may be a part): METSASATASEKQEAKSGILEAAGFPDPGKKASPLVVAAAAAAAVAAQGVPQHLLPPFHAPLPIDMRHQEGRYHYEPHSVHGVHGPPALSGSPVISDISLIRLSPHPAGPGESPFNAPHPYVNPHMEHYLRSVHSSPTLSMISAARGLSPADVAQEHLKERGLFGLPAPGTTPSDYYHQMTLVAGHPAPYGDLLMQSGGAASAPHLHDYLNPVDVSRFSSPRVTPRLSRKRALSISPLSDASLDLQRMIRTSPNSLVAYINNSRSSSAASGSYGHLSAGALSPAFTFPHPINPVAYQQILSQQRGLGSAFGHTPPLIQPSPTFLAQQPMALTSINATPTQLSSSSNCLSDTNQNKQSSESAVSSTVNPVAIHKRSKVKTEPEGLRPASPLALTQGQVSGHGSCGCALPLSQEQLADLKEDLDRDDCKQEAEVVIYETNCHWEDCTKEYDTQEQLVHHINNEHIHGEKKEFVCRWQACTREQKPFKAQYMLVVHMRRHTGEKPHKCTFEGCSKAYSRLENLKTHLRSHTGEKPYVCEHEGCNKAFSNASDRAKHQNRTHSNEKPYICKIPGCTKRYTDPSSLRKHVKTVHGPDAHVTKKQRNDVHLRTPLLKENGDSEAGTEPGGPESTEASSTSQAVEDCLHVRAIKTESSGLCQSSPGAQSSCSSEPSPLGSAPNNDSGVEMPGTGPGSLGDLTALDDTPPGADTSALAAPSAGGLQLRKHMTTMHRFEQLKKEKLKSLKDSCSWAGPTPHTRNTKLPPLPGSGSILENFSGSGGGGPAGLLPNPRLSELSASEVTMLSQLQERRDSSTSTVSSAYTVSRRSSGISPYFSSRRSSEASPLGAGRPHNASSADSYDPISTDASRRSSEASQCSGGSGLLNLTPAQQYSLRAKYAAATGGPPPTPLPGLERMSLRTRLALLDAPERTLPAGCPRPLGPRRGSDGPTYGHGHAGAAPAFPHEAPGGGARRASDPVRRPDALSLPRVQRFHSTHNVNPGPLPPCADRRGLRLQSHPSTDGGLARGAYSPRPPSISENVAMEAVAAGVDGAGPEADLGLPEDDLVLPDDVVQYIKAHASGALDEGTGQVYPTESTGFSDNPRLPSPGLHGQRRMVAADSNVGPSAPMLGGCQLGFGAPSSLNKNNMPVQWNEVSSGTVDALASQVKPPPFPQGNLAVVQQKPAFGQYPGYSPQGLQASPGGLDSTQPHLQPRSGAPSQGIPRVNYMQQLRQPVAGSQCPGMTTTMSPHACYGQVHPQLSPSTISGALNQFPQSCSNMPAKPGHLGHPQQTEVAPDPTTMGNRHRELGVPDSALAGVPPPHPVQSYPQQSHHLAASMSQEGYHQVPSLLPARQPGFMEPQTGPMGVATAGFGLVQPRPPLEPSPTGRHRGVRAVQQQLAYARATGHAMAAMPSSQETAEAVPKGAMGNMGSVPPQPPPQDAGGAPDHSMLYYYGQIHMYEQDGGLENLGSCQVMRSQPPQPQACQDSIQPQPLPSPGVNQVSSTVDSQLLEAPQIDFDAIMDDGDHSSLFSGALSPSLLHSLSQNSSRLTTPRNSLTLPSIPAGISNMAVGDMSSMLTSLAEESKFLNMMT
Bromodomain-containing protein 4 (Danio rerio), sequence (F1R5H6 whole entry): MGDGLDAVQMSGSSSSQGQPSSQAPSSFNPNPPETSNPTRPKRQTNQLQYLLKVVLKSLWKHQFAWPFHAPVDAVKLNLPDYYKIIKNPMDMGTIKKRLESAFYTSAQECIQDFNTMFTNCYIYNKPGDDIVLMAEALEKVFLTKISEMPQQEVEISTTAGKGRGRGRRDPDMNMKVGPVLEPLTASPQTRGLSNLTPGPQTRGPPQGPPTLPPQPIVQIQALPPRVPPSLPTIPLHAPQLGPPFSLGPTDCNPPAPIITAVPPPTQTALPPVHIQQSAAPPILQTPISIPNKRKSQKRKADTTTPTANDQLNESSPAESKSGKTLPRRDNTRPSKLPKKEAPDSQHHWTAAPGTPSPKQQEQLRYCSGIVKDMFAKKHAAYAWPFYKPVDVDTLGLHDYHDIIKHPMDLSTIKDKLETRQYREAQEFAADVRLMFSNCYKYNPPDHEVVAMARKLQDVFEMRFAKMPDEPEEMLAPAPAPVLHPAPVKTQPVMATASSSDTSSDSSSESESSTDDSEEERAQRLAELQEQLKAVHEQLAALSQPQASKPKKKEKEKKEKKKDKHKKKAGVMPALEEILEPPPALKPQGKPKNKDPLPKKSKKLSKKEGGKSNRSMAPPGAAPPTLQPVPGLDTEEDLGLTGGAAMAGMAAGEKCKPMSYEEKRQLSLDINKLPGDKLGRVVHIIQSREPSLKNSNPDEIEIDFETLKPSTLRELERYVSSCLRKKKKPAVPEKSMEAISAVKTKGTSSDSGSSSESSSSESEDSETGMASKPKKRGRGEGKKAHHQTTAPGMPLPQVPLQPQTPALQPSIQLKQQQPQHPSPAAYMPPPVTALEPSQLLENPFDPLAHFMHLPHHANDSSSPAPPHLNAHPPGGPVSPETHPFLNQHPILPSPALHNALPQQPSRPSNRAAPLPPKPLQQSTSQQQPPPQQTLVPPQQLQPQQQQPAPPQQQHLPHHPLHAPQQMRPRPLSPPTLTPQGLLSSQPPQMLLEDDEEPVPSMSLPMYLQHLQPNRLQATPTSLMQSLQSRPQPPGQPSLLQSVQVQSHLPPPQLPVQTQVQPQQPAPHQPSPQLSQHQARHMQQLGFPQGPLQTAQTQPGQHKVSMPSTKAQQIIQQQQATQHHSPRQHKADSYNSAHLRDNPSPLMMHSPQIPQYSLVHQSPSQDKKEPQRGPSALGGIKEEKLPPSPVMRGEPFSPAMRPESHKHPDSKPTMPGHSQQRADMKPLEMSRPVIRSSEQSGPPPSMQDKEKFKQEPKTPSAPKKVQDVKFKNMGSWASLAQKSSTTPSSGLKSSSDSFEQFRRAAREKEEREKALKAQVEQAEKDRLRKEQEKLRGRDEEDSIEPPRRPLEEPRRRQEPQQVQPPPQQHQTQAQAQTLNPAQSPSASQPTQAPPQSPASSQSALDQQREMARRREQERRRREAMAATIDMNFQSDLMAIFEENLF

Cc1sc2c(c1C)C(c1ccc(Cl)cc1)=N[C@@H](CC(=O)OC(C)(C)C)c1nnc(C)n1-2
Activity (Med1 [1]): Active | Activity (Medulloblastoma cell [2]): 39.2% | inhibition [3]: Active | Activity [4]: 1.61% | Activity [5]: Non-Toxic | Activity (Medulloblastoma cell [6]): 54.7% | Activity (Danio rerio): Active | Activity (Medulloblastoma cell [7]): Active | Activity (Med1 [8]): Active | Activity (Med1 [9]): Active | Activity (Medulloblastoma cell [10]): Active | Activity (Hh-Light2 [11]): inactive | IC50 (Medulloblastoma cell [12]): ~50 nM | Activity (Hh-Light2 [13]): Active | inhibition (Hh-Light2 [14]): Active | Activity (Hh-Light2 [15]): inactive | Activity (Hh-Light2 [16]): Active | Activity (Medulloblastoma cell [17]): Active | Activity (MEF [18]): Active | Activity (Medulloblastoma cell [19]): Active | Activity (Hh-Light2 [20]): inactive | IC50 [21]: ~50 nM | Activity [22]: 10.1% | Activity (Hh-Light2 [23]): Active | Activity (Medulloblastoma cell [24]): Active | Activity (Hh-Light2 [25]): Active | Activity (Medulloblastoma cell [26]): 0.64% | Activity (Hh-Light2 [27]): Active | Activity [28]: 0.35% | Activity (Medulloblastoma cell [29]): Active | Activity [30]: 87.9% | Activity (MEF [31]): Active | Activity (Med1 [32]): Active | Activity (Medulloblastoma cell [33]): Active | Activity (Medulloblastoma cell [34]): 5.44% | Activity (Medulloblastoma cell [35]): Active | Activity (MEF [36]): inactive

Cc1c(C(=O)Nc2ccc(N3C[C@@H](C)O[C@@H](C)C3)nc2)cccc1-c1ccc(OC(F)(F)F)cc1 [SONIDEGIB]
Activity (MEF [37]): inactive | Activity (Medulloblastoma cell [2]): 33% | Activity (Medulloblastoma cell [6]): 58.8% | Activity (MEF [38]): inactive | inhibition [39]: Active | Activity (Medulloblastoma cell [26]): 1.09% | inhibition [40]: Active | inhibition [41]: inactive | Activity (Medulloblastoma cell [33]): Active | Activity (Medulloblastoma cell [34]): 7.15%

CNCc1ccc(C)c(NC(=O)c2ccc(Nc3nc(-c4ccccc4)c4ccccc4n3)cc2)c1
Activity [42]: Active

From ChEMBL document CHEMBL5712072, “Epigenetic targeting of Hedgehog pathway transcriptional output through BET bromodomain inhibition” (Nat Med, 2014)
